Molecules are shown by their SMILES.

Experimental findings from ChEMBL document CHEMBL3784993, “Synthesis and anticancer activity of some 5-fluoro-2'-deoxyuridine phosphoramidates” (Bioorg Med Chem, 2016) are described below.

In experiment [1] the test system is HepG2. Put plainly: Selectivity index, ratio of IC50 for HDF cells to IC50 for human HepG2 cells. In kind it is functional. Summed up:
(§1)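 SI is calculated as the IC50 in normal human dermal fibroblasts (HDF) divided by the IC50 in the respective cancer line. Both values come from 72 h SRB assays. SD is from three independent experiments.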

The test system of experiment [2] is HeLa. Nature of the experiment: Selectivity index, ratio of IC50 for HDF cells to IC50 for human HeLa cells. Format: functional. Summed up:
as §1

A short description of experiment [3]: Selectivity index, ratio of IC50 for HDF cells to IC50 for human KB cells. Format: functional. Summed up: as §1
Experiment [4] is described as follows: Cytotoxicity against HDF cells after 72 hrs by SRB assay. The following applies: Homo sapiens. Format: cell-based.
The subject of experiment [5] is 143B. Put plainly: Cytotoxicity against human thymidine kinase deficient 143B cells after 72 hrs by SRB assay. In kind it is functional, cell-based. The method, boiled down:
(§2)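 SRB protein-stain assay. Cells were seeded at about 10,000 per well and grown 24 h to a partial monolayer. They were then exposed for 72 h at 37 °C (5% CO2, 90% RH) to six concentrations: 0.1, 0.2, 1, 2, 10 and 20 µM. Final DMSO was ≤0.1%. Cells were TCA-fixed and stained with 0.4% SRB, and OD was read at 490 nm. Survival was expressed versus untreated cells. Cytarabine served as internal standard, with three experiments.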

Experiment [6] relates to HepG2. Nature of the experiment: Cytotoxicity against human HepG2 cells after 72 hrs by SRB assay. In kind it is functional, cell-based. The following applies: HepG2, 72 h.
Experiment [7] relates to MCF7. Put plainly: Potency index, ratio of IC50 for 5-fluoro-2'-deoxyuridine to IC50 for test compound for cytotoxicity against human MCF7cells after 72 hrs by SRB assay. In kind it is functional.
Experiment [8] has as its system 143B. Put plainly: Selectivity index, ratio of IC50 for HDF cells to IC50 for human 143B cells. Format: functional. Summed up:
as §1

The test system of experiment [9] is HeLa. Nature of the experiment: Cytotoxicity against human HeLa cells after 72 hrs by SRB assay. In kind it is functional, cell-based. The method, boiled down:
as §2

Experiment [10] concerns 143B. Put plainly: Cytotoxicity against human 143B cells after 72 hrs by SRB assay. Format: functional, cell-based. Summed up: as §2
A further experiment deals with KB. Put plainly: Cytotoxicity against human KB cells after 72 hrs by SRB assay. In kind it is functional, cell-based. The method, boiled down: as §2
Experiment [11] deals with MCF7. Nature of the experiment: Cytotoxicity against human MCF7cells after 72 hrs by SRB assay. The note with it: MCF7, 72 h. Format: functional, cell-based.
The subject of experiment [12] is MCF7. Put plainly: Selectivity index, ratio of IC50 for HDF cells to IC50 for human MCF7 cells. Format: functional. The method, boiled down: as §1
For experiment [13], the system named is HeLa. Put plainly: Cytotoxicity against human HeLa cells after 72 hrs in presence of human recombinant cytochrome P450 isoform mixture by SRB assay. Format: functional, cell-based.

Turning to `CCNP(=O)(OC[C@H]1O[C@@H](n2cc(F)c(=O)[nH]c2=O)C[C@@H]1OC(=O)OC(C)(C)C)Oc1ccc(Cl)cc1` (some centres not stated), the “Ratio IC50” value in the experiment on HepG2 [1] amounted to 1.41; in the experiment with HeLa [2], 2.26; in experiment [3], 1.79; with MCF7 [7] it was 9; in the experiment on 143B [8], 1.37; with MCF7 [12], 4.24. Besides, the IC50 in experiment [4] was 6.02 µM; with 143B [5] it was 9.11 µM; in the experiment with HepG2 [6] it was 4.26 µM; in the experiment with HeLa [9] it was 2.66 µM; in the experiment with 143B [10] it was 4.4 µM; in the experiment with KB it was 3.37 µM. 1.42 µM corresponded to half-maximal inhibition in the experiment on MCF7 [11] (IC50).
For `CCCCNP(=O)(OC[C@H]1O[C@@H](n2cc(F)c(=O)[nH]c2=O)C[C@@H]1OC(=O)OC(C)(C)C)Oc1ccc(Cl)cc1` (some centres not stated), the IC50 in the experiment on HeLa [13] stood at 71.4 µM; in experiment [4], 87 µM; with HepG2 [6] it was 64.2 µM; in the experiment on HeLa [9] it was 76 µM; in the experiment with KB, 66.4 µM; in the experiment with MCF7 [11] it was 80.1 µM.
`CCCNP(=O)(OC[C@H]1O[C@@H](n2cc(F)c(=O)[nH]c2=O)C[C@@H]1OC(=O)OC(C)(C)C)Oc1ccc(Cl)cc1` (some centres not stated): the concentration for half-maximal inhibition (IC50) is 45.2 µM in the experiment with HeLa [13]; 61.1 µM in experiment [4]; 26 µM in the experiment on HepG2 [6]; 49.3 µM in the experiment with HeLa [9]; 27.2 µM with KB; 20.8 µM with MCF7 [11].
`CC(C)(C)OC(=O)O[C@H]1C[C@H](n2cc(F)c(=O)[nH]c2=O)O[C@@H]1COP(=O)(NCCCN=[N+]=[N-])Oc1ccc(Cl)cc1` (some centres not stated): the concentration for half-maximal inhibition (IC50) in the experiment on HeLa [13] was 24.1 µM; in experiment [4], 57.2 µM; with HepG2 [6] it was 46.9 µM; in the experiment on HeLa [9], 52.5 µM; with KB it was 54.9 µM; with MCF7 [11], 58.5 µM.
As to `CCCNP(=O)(OC[C@H]1O[C@@H](n2cc(F)c(=O)[nH]c2=O)C[C@@H]1O)Oc1ccc(Cl)cc1` (some centres not stated), the IC50 was found to be 45.9 µM in the experiment with HeLa [13]; 61 µM in [4]; 41.9 µM with HepG2 [6]; 50.2 µM in the experiment with HeLa [9]; 50.4 µM in the experiment on KB; 27.2 µM in the experiment on MCF7 [11].
